How the values were obtained:
[1] = molecular target: T1, Nuclear factor NF-kappa-B complex (Homo sapiens) (UniProt Q00653+P19838+Q04206); assay: (§1) Concentration required for complete inhibition of Nuclear factor kappa B DNA binding; assay type: protein-complex assay
How it was run: (§2)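 Jurkat T cells (RPMI 1640, 10% FCS, penicillin/streptomycin) pretreated 1 h with sesquiterpene lactone, first at 10, 20, 50, 100 μM, then 1–5 μM or 200–300 μM as needed. Stimulated 1 h with 200 U/mL TNF-α. Total extracts (Totex high-salt buffer) analysed by EMSA with ³²P-labeled NF-κB oligonucleotide, 25 min at room temperature. IC100 is the lowest tested level fully blocking binding; intermediate values assigned the higher level. Each experiment reproduced at least once.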

[2] = molecular target: T1, Nuclear factor NF-kappa-B complex (Homo sapiens); assay: as §1; assay type: protein-complex assay; design: unit not given here; how it was run: as §2

T1 sequence (P19838 whole entry, looked up): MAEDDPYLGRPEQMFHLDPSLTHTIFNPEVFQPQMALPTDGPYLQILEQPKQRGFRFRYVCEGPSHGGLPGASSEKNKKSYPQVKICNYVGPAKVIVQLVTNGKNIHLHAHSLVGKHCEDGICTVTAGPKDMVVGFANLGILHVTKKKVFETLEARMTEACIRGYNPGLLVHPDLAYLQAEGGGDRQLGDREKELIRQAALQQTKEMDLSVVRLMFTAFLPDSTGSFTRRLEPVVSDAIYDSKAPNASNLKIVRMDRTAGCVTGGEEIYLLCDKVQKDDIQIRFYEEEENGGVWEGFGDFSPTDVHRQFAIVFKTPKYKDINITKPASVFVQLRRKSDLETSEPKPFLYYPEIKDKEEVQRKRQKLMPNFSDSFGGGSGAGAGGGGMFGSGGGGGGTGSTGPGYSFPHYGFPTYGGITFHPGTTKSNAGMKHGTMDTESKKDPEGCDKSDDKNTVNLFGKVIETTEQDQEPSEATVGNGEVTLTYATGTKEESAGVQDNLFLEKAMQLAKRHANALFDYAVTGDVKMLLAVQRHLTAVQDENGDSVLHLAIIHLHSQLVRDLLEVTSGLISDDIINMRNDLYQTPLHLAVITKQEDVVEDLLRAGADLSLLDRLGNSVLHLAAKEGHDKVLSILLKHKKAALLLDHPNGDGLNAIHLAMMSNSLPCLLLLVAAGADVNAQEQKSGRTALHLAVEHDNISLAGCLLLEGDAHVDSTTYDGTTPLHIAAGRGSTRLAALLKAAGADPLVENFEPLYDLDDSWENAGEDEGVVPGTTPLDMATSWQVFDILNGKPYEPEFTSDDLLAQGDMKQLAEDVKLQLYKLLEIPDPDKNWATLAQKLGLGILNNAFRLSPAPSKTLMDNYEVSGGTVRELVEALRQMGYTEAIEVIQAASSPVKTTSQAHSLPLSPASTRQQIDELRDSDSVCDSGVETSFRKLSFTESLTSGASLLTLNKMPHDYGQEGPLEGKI
T1 sequence (Q00653 whole entry, looked up): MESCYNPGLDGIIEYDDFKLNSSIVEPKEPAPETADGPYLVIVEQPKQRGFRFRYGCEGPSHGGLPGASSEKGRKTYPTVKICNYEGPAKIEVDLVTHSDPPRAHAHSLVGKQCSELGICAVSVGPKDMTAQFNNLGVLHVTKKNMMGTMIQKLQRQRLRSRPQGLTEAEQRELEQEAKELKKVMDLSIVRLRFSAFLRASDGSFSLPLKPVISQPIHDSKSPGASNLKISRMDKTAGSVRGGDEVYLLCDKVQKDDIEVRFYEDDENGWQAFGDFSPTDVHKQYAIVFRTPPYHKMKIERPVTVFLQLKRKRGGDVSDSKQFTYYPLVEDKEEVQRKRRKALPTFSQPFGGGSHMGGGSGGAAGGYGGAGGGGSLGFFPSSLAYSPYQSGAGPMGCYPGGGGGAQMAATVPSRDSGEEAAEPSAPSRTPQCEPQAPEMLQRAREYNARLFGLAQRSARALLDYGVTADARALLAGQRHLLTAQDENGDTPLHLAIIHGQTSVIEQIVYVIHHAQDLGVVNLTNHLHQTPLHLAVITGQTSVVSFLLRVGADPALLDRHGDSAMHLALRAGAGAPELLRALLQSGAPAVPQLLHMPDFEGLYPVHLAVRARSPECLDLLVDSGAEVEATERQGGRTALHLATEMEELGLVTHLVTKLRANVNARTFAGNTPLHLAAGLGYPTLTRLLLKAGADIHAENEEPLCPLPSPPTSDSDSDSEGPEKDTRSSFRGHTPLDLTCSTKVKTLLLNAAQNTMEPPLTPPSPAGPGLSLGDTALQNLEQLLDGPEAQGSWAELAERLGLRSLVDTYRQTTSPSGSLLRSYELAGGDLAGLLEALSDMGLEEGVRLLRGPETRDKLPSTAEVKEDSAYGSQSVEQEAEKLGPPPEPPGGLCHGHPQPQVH
T1 sequence (Q04206 whole entry, looked up): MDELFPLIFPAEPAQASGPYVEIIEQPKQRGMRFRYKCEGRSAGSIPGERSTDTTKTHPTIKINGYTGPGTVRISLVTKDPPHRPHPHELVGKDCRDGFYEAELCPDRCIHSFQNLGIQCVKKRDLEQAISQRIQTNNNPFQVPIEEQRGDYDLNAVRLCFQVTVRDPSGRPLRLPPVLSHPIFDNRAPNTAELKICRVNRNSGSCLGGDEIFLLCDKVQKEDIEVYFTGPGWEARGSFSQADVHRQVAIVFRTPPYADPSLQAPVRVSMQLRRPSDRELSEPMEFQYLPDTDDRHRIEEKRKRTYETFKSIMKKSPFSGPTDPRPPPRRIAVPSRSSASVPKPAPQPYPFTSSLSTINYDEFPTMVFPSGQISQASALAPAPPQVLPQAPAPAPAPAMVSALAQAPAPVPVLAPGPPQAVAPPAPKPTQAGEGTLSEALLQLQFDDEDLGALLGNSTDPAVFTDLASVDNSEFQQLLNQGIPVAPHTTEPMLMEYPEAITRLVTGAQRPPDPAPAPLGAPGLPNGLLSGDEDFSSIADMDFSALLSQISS

| SMILES | IC100 [1] [µM] | pIC100 [2] |
| --- | --- | --- |
| C=C1C(=O)O[C@@H]2/C=C(/COC(=O)C(C)C)CC/C=C(/CO)C(=O)C[C@@H]12 | 12.5 | -1.09 |
| C=C1C(=O)O[C@H]2[C@H]1CCC(C)=C1C(=O)[C@H]3O[C@@]3(C)[C@@H]12 | 5 | -0.69 |
| C=C1C(=O)O[C@@H]2/C=C(/COC(=O)CC(C)C)C[C@H](OC(C)=O)/C=C(/CO)C(=O)C[C@@H]12 | 12.5 | -1.09 |
| C=C(C)C(=O)O[C@@H]1/C=C(/C=O)CCCC(=C)[C@H](O)[C@H]2OC(=O)C(=C)[C@@H]21 | 5 | -0.69 |
| C=C(C)C(=O)O[C@H]1C[C@@]2(C)OC(=CC2=O)C(=C)[C@@H](O)[C@H]2OC(=O)C(=C)[C@@H]21 | 10 | -1 |
| C=C1C(=O)O[C@H]2[C@H]1[C@@H](OC(=O)/C(C)=C/C)C/C(C)=C\[C@@]1(OC)C=C(C)[C@@H]2O1 | 10 | -1 |
| C=C1C(=O)O[C@@H]2/C=C(/C)CC/C=C(/C)C[C@@H](OC(=O)C=C(CO)CO)[C@@H]12 | 20 | -1 |
| C=C(C)C(=O)O[C@@H]1C[C@]2(C)CC[C@@](O)(O2)[C@@H](C)C[C@H]2OC(=O)C(=C)[C@H]12 | 200 | -2.3 |
| C=C1C(=O)O[C@H]2C[C@H](C)C3=C(C[C@H]12)[C@@H](C)CC3=O | 20 | -1.3 |
| C=C1C(=O)O[C@H]2C/C(CO)=C\CC/C(COC(=O)C3(C)CO3)=C\C[C@H]12 (stereo partly specified) | 50 | -1.69 |
| C=C(C)C(=O)OC/C1=C/C[C@@H]2C(=C)C(=O)O[C@H]2C/C(CO)=C\CC1 | 50 | -1.3 |
| C=C(C)C(=O)O[C@H]1[C@H]2C(=C)C(=O)O[C@@H]2[C@@H](O)C(=C)CC/C=C(/C=O)[C@@H]1OC | 50 | -1.3 |
| C=C1C(=O)O[C@@H]2/C=C(/C)[C@]3(O)O[C@@](C)(C[C@@H]3OC)C[C@@H](OC(=O)C(C)C)[C@@H]12 | 200 | -2.3 |
| C=C(C)C(=O)O[C@H]1[C@H]2C(=C)C(=O)O[C@@H]2/C=C(/C)CC/C=C(/C=O)[C@@H]1O | 10 | -1 |
| C=C1C(=O)OC2/C=C(/C)CC/C=C(/C)[C@@H](OC(C)=O)C[C@@H]12 (stereo partly specified) | 200 | -2.3 |
| C=C1C(=O)O[C@@H]2/C=C(/C)C3=CC(=O)[C@@](C)(C[C@@H](OC(=O)/C(C)=C\C)[C@@H]12)O3 | 5 | -0.39 |
| C=C(C)C(=O)O[C@@H]1C[C@](C)(O)[C@@H]2C(=O)C=C(C)[C@@H]2[C@H]2OC(=O)C(=C)[C@@H]21 | 50 | -1.69 |
| C=C1C(=O)O[C@@H]2/C=C(/CO)C3=CC(=O)[C@@](C)(C[C@H](OC(=O)/C(C)=C/C)[C@@H]12)O3 | 5 | -0.69 |
| C=C1C(=O)O[C@@H]2/C=C(/C)CC/C=C(/C)CC[C@@]12O | 10 | -1 |
| C=C1C(=O)O[C@H]2/C=C(\C)[C@@H](O)CC/C(C)=C/C[C@H]12 | 200 | -2 |
| C=C(CO)C(=O)OC/C1=C/C[C@@H]2C(=C)C(=O)O[C@H]2C/C(CO)=C\CC1 | 20 | -1.3 |
| C=C1C(=O)O[C@H]2C/C(CO)=C\CC/C(COC(=O)C(C)(C)O)=C\C[C@H]12 | 50 | -1.69 |
| C=C(C)C(=O)O[C@H]1[C@H]2C(=C)C(=O)O[C@@H]2[C@H]2O[C@]2(C)CC/C=C(/C=O)[C@@H]1O | 10 | -1 |
| C=C1C(=O)O[C@H]2C/C(CO)=C\CC/C(COC(=O)C(C)C(C)O)=C\C[C@H]12 (stereo partly specified) | 50 | -1.69 |
| C=C1C(=O)O[C@@H]2C[C@H](C)C3=CC(=O)[C@H](C)[C@@H]3C[C@H]12 | 50 | -1.69 |
| C=C(C)C(=O)O[C@H]1C/C(C)=C\[C@@]2(OC)C=C(C)[C@H](O2)[C@H]2OC(=O)C(=C)[C@@H]21 | 10 | -1 |
| C=C1C(=O)C[C@H]2C(=C)C(=O)O[C@@H]2/C=C(/COC(=O)CC(C)C)CC[C@H]1OC | 12.5 | -1.09 |
| C=C1C(=O)O[C@@H]2/C=C(/C)[C@H](OC(C)=O)C/C=C(/C)CC[C@@H]12 | 50 | -1.69 |
| C=C1C(=O)O[C@H]2C[C@]3(C)O[C@@H]3C[C@@H](OC(C)=O)C3=C[C@@H](OC3=O)[C@H]12 | 10 | -1 |
| C=C1C(=O)O[C@@H]2/C=C(/COC(=O)CC(C)C)CC/C=C(/CO)C(=O)C[C@@H]12 (stereo in doubt; 3) | 12.5 | -1.09 |

Now from value to compound:

| IC100 [1] [µM] | pIC100 [2] | SMILES |
| --- | --- | --- |
| 20 | -1.3 | C=C1C(=O)O[C@@H]2[C@H]3C(C)=CC(=O)C3=C(C)C[C@@H](OC(=O)[C@]3(C)O[C@@H]3C)[C@@H]12 |
| 25 | -1.39 | C=C1C(=O)C[C@H]2C(=C)C(=O)O[C@@H]2/C=C(/COC(=O)C(C)C)CC[C@H]1OC |
| 10 | -1 | C=C(C)C(=O)O[C@@H]1/C=C(/C=O)[C@H](OC)CCC(=C)[C@H](O)[C@H]2OC(=O)C(=C)[C@@H]21 |
| 20 | -1.3 | C=C(C)C(=O)O[C@H]1C[C@@]2(C)OC(=CC2=O)/C(CO)=C\[C@H]2OC(=O)C(=C)[C@H]12 |
| 5 | -0.69 | C=C1C(=O)C=C2[C@H]1C[C@@H]1C(=C)C(=O)O[C@H]1C[C@@H]2C |
| 50 | -1.69 | C=C1C(=O)O[C@H]2C/C(CO)=C\CC/C(COC(=O)C(C)C)=C\C[C@H]12 |
| 10 | -1 | C=C(C)C(=O)O[C@@H]1C[C@@]2(C)OC(=CC2=O)/C(C)=C\[C@H]2OC(=O)C(=C)[C@@H]21 |
| 5 | -0.69 | C=C(C)C(=O)O[C@H]1/C(C=O)=C\CC/C(COC(C)=O)=C\[C@H]2OC(=O)C(=C)[C@@H]2[C@@H]1O |
| 200 | -2.3 | C=C1[C@@H]2[C@H]3OC(=O)C(=C)[C@@H]3CCC(=C)[C@@H]2C[C@@H]1OC(=O)C=C(C)C |
| 100 | -2 | C=C1C(=O)O[C@@H]2[C@H]3C(C)=CC[C@H]3[C@](C)(O)C[C@H](O)[C@@H]12 |
| 50 | -1.69 | C=C(CO)C(=O)OC/C1=C/C[C@@H]2C(=C)C(=O)O[C@H]2C/C(COC(C)=O)=C\CC1 |
| 100 | -2 | C=C1C(=O)O[C@H]2C/C(CO)=C\CC/C(COC(=O)C(C)CO)=C\C[C@H]12 (stereo partly specified) |
| 25 | -1.09 | C=C1C(=O)C[C@H]2C(=C)C(=O)O[C@@H]2/C=C(/COC(=O)C(C)C)CC[C@@H]1OC |
| 5 | -1 | C=C(C)C(=O)O[C@@H]1/C=C(\C=O)CCC[C@@]2(CO2)[C@H](O)[C@H]2OC(=O)C(=C)[C@@H]21 |
| 20 | -1.3 | C=C1C(=O)O[C@@H]2[C@H]3C(C)=C(Cl)C(=O)C3=C(C)CC[C@@H]12 |
| 50 | -1.69 | C=C1C(=O)O[C@@H]2[C@H]3C(CO)=CC(=O)C3=C(C)CC[C@@H]12 |
| 5 | -0.69 | C=C(C)C(=O)O[C@@H]1/C=C(/C=O)CCC[C@@]2(CO2)[C@H](O)[C@H]2OC(=O)C(=C)[C@@H]21 |
| 50 | -1 | C=C(C)C(=O)O[C@@H]1C[C@]2(C)CC[C@@](O)(O2)/C(C)=C\[C@H]2OC(=O)C(=C)[C@@H]21 |

Reference: ChEMBL document CHEMBL1139436, “Quantitative structure-activity relationship of sesquiterpene lactones as inhibitors of the transcription factor NF-kappaB” (J Med Chem, 2004)
